Values joined by “and” are separate entries in the source; they are usually repeats but may differ in a detail not shown here. Equal values may be shown once. Read-outs that look alike come from different tables or passages of the source.
Tests used:
[1] = patients with severe renal impairment (CrCL of 15 mL/min) compared with healthy participants; cited from earlier work
[2] = type: in vivo, human; conditions: for AUC / AUC(0-t) / AUC(0-inf) / Cmax / Tmax / half-life: human, plasma, po, 60 mg; for AUC: AUC96, single oral 60 mg; for AUC / AUC(0-t) / AUC(0-inf) / Cmax / %Urt (percentage dose recovered in urine) / CLT/F (apparent total body clearance): adjusted geometric mean (%CV); for AUC(0-t): AUCt; for AUC(0-t) / AUC(0-inf) / Cmax / Tmax / half-life / %Urt (percentage dose recovered in urine) / CLT/F (apparent total body clearance): single oral 60 mg; for Cmax: n = 8; for Tmax: median (minimum–maximum); for half-life: T½ (terminal plasma half-life), mean (SD)
Outline: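 There were three eGFR-defined groups (MDRD; n = 8 each, matched by age, weight and sex). Each participant received one oral 60 mg dose after a standard meal, with serial plasma and urine collection. Plasma concentrations were measured by validated LC-MS/MS. Urine recovery was the sum of concentration × urine volume per collection interval, expressed as % of dose. CLT/F came from plasma concentration-time data. Values are adjusted geometric mean (%CV).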

[3] = Milvexian plasma protein binding by LC-MS/MS; type: in vitro ADME, human; conditions: adjusted geometric mean (%CV); for fraction unbound: human, plasma, %fu (fraction of unbound drug)
Outline: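 The severe group had eGFR < 30 mL/min/1.73 m2 (MDRD) and no dialysis, and received a single oral 60 mg dose after a standard meal. A designated protein-binding blood sample was analysed for […] test compound by validated LC-MS/MS. Results were reported as adjusted geometric mean (%CV).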

Safety and tolerability = type: in vivo, human; conditions: for Any AE / Headache / Somnolence: single oral 60 mg
aPTT = assay: Activated partial thromboplastin time; type: in vivo, human; conditions: for aPTT percentage change from baseline at mean peak: single oral 60 mg
Outline: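 Participants (n = 8 per group) were grouped by eGFR (MDRD formula): normal ≥ 90, moderate ≥ 30 to ≤ 59, or severe < 30 mL/min/1.73 m2 (not on dialysis). They were matched by age, body weight and sex. Each received a single oral dose of test compound after a standard meal. aPTT was an exploratory PD biomarker, measured by a validated central-laboratory assay. Baseline was predose Day 1.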

[4] = Linear regression of log-transformed PK parameters versus eGFR or CrCL; type: in vivo, human; conditions: for increase in overall exposure: regression analysis
[5] = previous first-in-human study; cited from earlier work
[6] = patients undergoing dialysis compared with healthy participants; cited from earlier work
[7] = single dose 60 mg, all 24 participants
[8] = moderate renal impairment, n = 8
[9] = CrCL 30 vs CrCL 90 mL/min, CrCL-based regression
[10] = eGFR 15 vs eGFR 90 mL/min/1.73 m^2, eGFR-based regression
[11] = eGFR 30 vs eGFR 90 mL/min/1.73 m^2, eGFR-based regression

In the case of `COc1ccc(-n2nc(C(N)=O)c3c2C(=O)N(c2ccc(N4CCCCC4=O)cc2)CC3)cc1` [apixaban], the increase in exposure [1] is listed as 44%.

`C[C@@H]1CCC[C@H](n2cnc(-c3cc(Cl)ccc3-n3cc(Cl)nn3)cc2=O)c2cc(ccn2)-c2c(cnn2C(F)F)NC1=O` [milvexian, Milvexian] showed an AUC ([2]; moderate renal impairment) of 5020 ng·h/mL, an AUC ([2]; normal renal function) of 3880 ng·h/mL and an AUC ([2]; severe renal impairment) of 7170 ng·h/mL. It also gave an AUC(0-t) ([2]; moderate renal impairment) of 5000 ng·h/mL, an AUC(0-t) ([2]; normal renal function) of 3860 ng·h/mL and an AUC(0-t) ([2]; severe renal impairment) of 7090 ng·h/mL. It also gave an AUC(0-inf) ([2]; moderate renal impairment) of 5150 ng·h/mL, an AUC(0-inf) ([2]; normal renal function) of 3920 ng·h/mL and an AUC(0-inf) ([2]; severe renal impairment) of 7410 ng·h/mL. For the same compound, the Cmax ([2]; moderate renal impairment (eGFR ≥ 30 to ≤ 59)) was 406 ng/mL, the Cmax ([2]; normal renal function (eGFR ≥ 90)) was 462 ng/mL and the Cmax ([2]; severe renal impairment (eGFR < 30)) was 462 ng/mL. For the same compound, the Tmax ([2]; moderate renal impairment) was 4.75 h, the Tmax ([2]; normal renal function) was 4.5 h and the Tmax ([2]; severe renal impairment) was 5 h. It also gave a half-life ([2]; moderate renal impairment) of 18 h, a half-life ([2]; normal renal function) of 13.8 h and a half-life ([2]; severe renal impairment) of 17.7 h. The “%Urt (percentage dose recovered in urine)” value ([2]; moderate renal impairment) was 7.64 (33) %, the “CLT/F (apparent total body clearance)” value ([2]; moderate renal impairment) was 11.6 L/h and 11.6 (32) L/h and the “%Urt (percentage dose recovered in urine)” value ([2]; normal renal function) was 10.5 (45) %. The “CLT/F (apparent total body clearance)” value ([2]; normal renal function) was 15.3 L/h and 15.3 (36) L/h, the “%Urt (percentage dose recovered in urine)” value ([2]; severe renal impairment) was 3.14 (75) % and the “CLT/F (apparent total body clearance)” value ([2]; severe renal impairment) was 8.10 L/h and 8.10 (37) L/h. It also gave a fraction unbound ([3]; moderate renal impairment) of 0.0881, a fraction unbound ([3]; normal renal function) of 0.0885 and a fraction unbound ([3]; severe renal impairment) of 0.084. The “%Protein binding” value ([3]; severe renal impairment) was 91.5 (1) %, the participants reporting headache (Safety and tolerability; [7]) was 8.3% and the “participants reporting one AE” value (Safety and tolerability; [7]) was 12.5%. The participants reporting somnolence (Safety and tolerability; [7]) was 4.2%, the bleeding events (Safety and tolerability; single dose 60 mg, all renal function groups) was “No bleeding events were reported” and the “Any AE” value (Safety and tolerability; [8]) was 1 (12.5) n (%). The Headache (Safety and tolerability; [8]) was 1 (12.5) n (%), the Somnolence (Safety and tolerability; [8]) was 0 n (%) and the “Any AE” value (Safety and tolerability; normal renal function, n = 8) was 1 (12.5) n (%). The Headache (Safety and tolerability; normal renal function, n = 8) was 0 n (%), the Somnolence (Safety and tolerability; normal renal function, n = 8) was 1 (12.5) n (%) and the “Any AE” value (Safety and tolerability; severe renal impairment, n = 8) was 1 (12.5) n (%). The Headache (Safety and tolerability; severe renal impairment, n = 8) was 1 (12.5) n (%), the Somnolence (Safety and tolerability; severe renal impairment, n = 8) was 0 n (%) and the “Any AE” value (Safety and tolerability; total, N = 24) was 3 (12.5) n (%). For the same compound, the Headache (Safety and tolerability; total, N = 24) was 2 (8.3) n (%), the Somnolence (Safety and tolerability; total, N = 24) was 1 (4.2) n (%) and the “aPTT percentage change from baseline at mean peak” value (from here on “aPTT percentage change”) (aPTT; moderate renal impairment, 5 h postdose) was 97%. The “aPTT percentage change” value (aPTT; normal renal function, 5 h postdose) was 127%, the “aPTT percentage change” value (aPTT; severe renal impairment, 6 h postdose) was 100% and the “effect on aPTT” value (aPTT; single oral dose, all renal function groups) was “concentration-dependent prolongation of aPTT”. The “increase in AUCt” value ([4]; CrCL 15 vs CrCL 90 mL/min, CrCL-based regression) was 49%, the “increase in AUCt” value [4, 9] was 38% and the “increase in AUC∞” value [4, 9] was 40%. The “increase in AUCt” value [4, 10] was 50%, the “increase in AUC∞” value [4, 10] was 54% and the “increase in AUCt” value [4, 11] was 39%. The “increase in AUC∞” value [4, 11] was 41%, the “increase in overall exposure” value ([4]; moderate renal impairment group) was “approximately 40%” and the “increase in overall exposure” value ([4]; severe renal impairment group) was ~50%. The renal excretion [5] was “below 20%”.

For `O=C(NC[C@H]1CN(c2ccc(N3CCOCC3=O)cc2)C(=O)O1)c1ccc(Cl)s1` [rivaroxaban], the increase in exposure [6] is given as 56%.

— publication PMC9553801 (Clinical Pharmacokinetics, 2022)
